Data set [1] deals with NCI-H187. The data set is described as follows: Cytotoxicity against human NCI-H187 cells at 50 ug/ml by SRB assay. The class given is functional, cell-based.
Data set [2] has as its system KB. The data set is described as follows: Cytotoxicity against human KB cells at 50 ug/ml by SRB assay. It counts as functional, cell-based. Background: The SRB assay estimates cell density from bound dye.
The test system of data set [3] is BC. The data set is described as follows: Cytotoxicity against BC cells at 50 ug/ml by SRB assay. The class given is functional, cell-based.
The subject of data set [4] is Vero. The data set is described as follows: Cytotoxicity against african green monkey Vero cells at 50 ug/ml by SRB assay. It counts as cell-based. To be noted: chlorocebus sabaeus.
Data set [5] relates to Mycobacterium tuberculosis. The data set is described as follows: Antimycobacterial activity against Mycobacterium tuberculosis H37Ra by microplate alamar blue assay. The class given is functional. The essentials: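 M. tuberculosis H37Ra grown in Middlebrook 7H9 broth and tested in a microplate Alamar Blue assay, with MIC as the read-out. Isoniazid and kanamycin sulfate were run as standard drugs.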
A general note: Alamar Blue is a resazurin reagent that responds to reducing activity.

The test system of data set [6] is BC. The data set is described as follows: Cytotoxicity against BC cells by SRB assay. The class given is functional, cell-based. The essentials:
(§1)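 Colorimetric cytotoxicity read-out following the Skehan method, run on Vero, KB, NCI-H187 and BC cell lines, with ellipticine included as the reference compound; result reported as IC50.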

Data set [7] deals with NCI-H187. In words: Cytotoxicity against human NCI-H187 cells by SRB assay. The class given is functional, cell-based. The essentials:
as §1

In data set [8] the test system is KB. In words: Cytotoxicity against human KB cells by SRB assay. The class given is functional, cell-based. The method in brief: as §1
For data set [9], the system named is Vero. In words: Cytotoxicity against african green monkey Vero cells by SRB assay. It counts as cell-based. To be noted: chlorocebus sabaeus. The essentials:
as §1

Values after ≈ are worked out from the molar mass of the structure shown. Active and inactive are the calls of the source. The calls are words filed in the database; no cut-off is given here.

The term MIC denotes the least concentration at which growth counts as inhibited. In the case of `CC1=C(CO)C(=O)CC1`, the result in the data set on NCI-H187 [1], in the data set on KB [2] and in the data set on BC [3] was inactive. For the same molecule, the Activity entry in the data set with Vero [4] is reported as “Not Active”. In [5], this molecule came in with an MIC of 200 µg/mL (≈ 1590 µM).
A word on the IC50: it is the point on the concentration scale where inhibition reaches its midpoint. Take `C[C@@H]1CC/C(=N\Nc2ccc([N+](=O)[O-])cc2[N+](=O)[O-])[C@@H]1CO`: the outcome with BC [6], in the data set with NCI-H187 [7] and in the data set on KB [8] was inactive. For the same molecule, the MIC in data set [5] worked out at 200 µg/mL (≈ 649 µM). In addition, the IC50 with Vero [9] turned out to be 21.7 µg/mL (≈ 70.4 µM).
`CC1=C(CO)/C(=N/Nc2ccc([N+](=O)[O-])cc2[N+](=O)[O-])CC1`: the outcome in the data set on NCI-H187 [1], with KB [2] and in the data set on BC [3] was inactive. Further, in the data set on Vero [4], the Activity entry is listed as “Not Active”.
Regarding `COC(=O)c1cc(O)cc(OC)c1Oc1cc(C)cc(O)c1C(=O)O` [ASTERRIC ACID], the result in the data set on NCI-H187 [1], in the data set on KB [2] and with BC [3] was inactive. Also, in the data set on Vero [4], the Activity result is “Not Active”. Moreover, in data set [5], the MIC amounted to 200 µg/mL (≈ 574 µM).
